This is a sample that favours compounds with a hit; in the whole collection about 3.7% have one here.
KCNQ1 block = human KCNQ1 channel inhibition; P51787; CHO-K1 KCNQ1, FluxOR thallium flux fluorescence; stronger effect = higher value; B-score at 10 µM; 1.3% of 310,000 active;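 active = compounds whose thallium flux B-score, printed positive for inhibition, exceeds three library SD while starting fluorescence stays within three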;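 note: channel opened by potassium depolarization with thallium stimulus after 20 min compound exposure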
KCNK3 block = human KCNK3 channel inhibition, primary screen. B-score at 10 µM. 0.84% of 340,000 active. CHO-KCNK3 thallium flux, FluxOR fluorescence; stronger effect = lower value;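 active = B-score under library mean minus 4 SD, starting fluorescence ratio at most library mean plus 5 SD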;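 note: more negative B-score means stronger inhibition of thallium flux through KCNK3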
Kir21 block = blocks the mouse Kir2.1 inward-rectifier potassium channel | P35561 | HEK293-Kir2.1, FluxOR thallium flux fluorescence; stronger effect = lower value | B-score at 10 µM | 0.85% of 310,000 active;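 active = fluorescence ratio B-score at or below minus 3 SD of library scores, with starting-brightness B-score within 2 SD, cut at about -4.2 in these data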;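 note: channel flux triggered by added potassium and thallium sulfate stimulus; B-score of peak minus minimum fluorescence over baseline after thallium stimulus; more negative B-score means stronger Kir2.1 block with less thallium influx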
KCNQ1 act = human KCNQ1 channel potentiation or activation; P51787; CHO-K1 KCNQ1, thallium flux FluxOR fluorescence; stronger effect = higher value; B-score at 10 µM; 0.35% of 310,000 active; AID 2648;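 active = fluorescence ratio B-score, a plate-corrected score, at least three library SD, with initial intensity B-score within 5 SD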
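System: Stable KCNQ1 CHO-K1 line | Incubation: 90 min dye loading and 20 min compound exposure, both at room temperature | Measure: Ratio B score | Medium: Assay buffer for compound exposure, DMSO matched across wells | Compound dosing: Single-concentration screen | Probe or stimulus: K+/Tl+ depolarizing stimulus | Measured by: Kinetic FluxOR fluorescence, 10 s baseline plus 110 s post-stimulus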
KCNK9 block = human KCNK9 channel inhibition. Q9NPC2. B-score at 10 µM. HEK293 KCNK9, FluxOR thallium flux fluorescence; stronger effect = lower value. 1.2% of 310,000 active. AID 488922;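 active = ratio B-score over 3 SD below the library mean, with starting fluorescence within 5 SD of its mean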;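 note: negative B-score means less thallium flux so channel inhibition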
hERG protect = hERG (human) protection from proarrhythmic block. Q12809. CHO-hERG, FluxOR thallium flux, dofetilide IC70 present. activation (rescue from dofetilide block), less the hit threshold, % at 10 µM. 0.51% of 310,000 active. AID 1511;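 active = activation above the mean of controls blocked by dofetilide plus 5 SD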;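 note: thallium influx through hERG after potassium depolarization seen as dye fluorescence rise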
KCNQ1 block val = human KCNQ1 channel inhibition, validation assay; shares compounds with KCNQ1 block; KCNQ1 cell line, FluxOR thallium flux fluorescence; inhibition, % at 10 µM; 93% of 1,600 active; AID 588353;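 active = primary screen active, with duplicate mean exceeding buffer control mean plus 3 SD of buffer wells, cut at about 28% in these data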;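 note: 0% = buffer control ratio and 100% = XE991 inhibitor control ratio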
CHO Tl flux = KCNQ1 inhibitor counter-screen hit in parental CHO cells | shares compounds with KCNQ1 block | parental CHO-K1, FluxOR thallium flux fluorescence ratio; stronger effect = lower value; zero means no signal rise above baseline | fluorescence ratio (Tl flux) at 10 µM | 21% of 1,600 active | AID 588366;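 active = mean of duplicate thallium-flux fluorescence ratios in parental host cells more than 5 SD below the buffer control mean, cut at about 0.38 in these data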;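 note: ratio is peak minus minimum fluorescence divided by baseline fluorescence; actives read low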
KCNQ1 APC inh = blocks human KCNQ1 current in automated patch clamp. 20% of 490 active. KCNQ1-CHO cells. shares compounds with KCNQ1 block. calls only at 10 µM. AID 624120;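 active = KCNQ1 current drop exceeding 3 SD of negative control wells, seen in both duplicate runs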;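 note: steady state current during a 2 s step from -80 to +40 mV; negative values mean current inhibition and positive values mean potentiation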
KCNQ2 inh = selectivity of KCNQ1 inhibitors: inhibition of rat KCNQ2 channel; 71% of 1,600 active; inhibition, % at 10 µM; shares compounds with KCNQ1 block; AID 651746; KCNQ2 cells, FluxOR thallium flux fluorescence;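 active = mean percent inhibition of the KCNQ2 thallium signal more than 5 SD above the buffer-only control wells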;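 note: KCNQ2 expressed in CHO cells; 0% = buffer control wells and 100% = XE-991 inhibitor control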
KCNQ1-KCNE1 inh = selectivity of KCNQ1 inhibitors: inhibition of human KCNQ1/KCNE1 channel | shares compounds with KCNQ1 block | 77% of 1,600 active | KCNQ1/KCNE1 cells, FluxOR thallium flux fluorescence | inhibition, % at 10 µM | AID 652147;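 active = mean percent inhibition of duplicate wells above the buffer-only control mean plus 3 SD of those controls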;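 note: 0% = buffer only wells and 100% = XE-991 inhibitor control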
Target sequence (P51787 whole entry, looked up): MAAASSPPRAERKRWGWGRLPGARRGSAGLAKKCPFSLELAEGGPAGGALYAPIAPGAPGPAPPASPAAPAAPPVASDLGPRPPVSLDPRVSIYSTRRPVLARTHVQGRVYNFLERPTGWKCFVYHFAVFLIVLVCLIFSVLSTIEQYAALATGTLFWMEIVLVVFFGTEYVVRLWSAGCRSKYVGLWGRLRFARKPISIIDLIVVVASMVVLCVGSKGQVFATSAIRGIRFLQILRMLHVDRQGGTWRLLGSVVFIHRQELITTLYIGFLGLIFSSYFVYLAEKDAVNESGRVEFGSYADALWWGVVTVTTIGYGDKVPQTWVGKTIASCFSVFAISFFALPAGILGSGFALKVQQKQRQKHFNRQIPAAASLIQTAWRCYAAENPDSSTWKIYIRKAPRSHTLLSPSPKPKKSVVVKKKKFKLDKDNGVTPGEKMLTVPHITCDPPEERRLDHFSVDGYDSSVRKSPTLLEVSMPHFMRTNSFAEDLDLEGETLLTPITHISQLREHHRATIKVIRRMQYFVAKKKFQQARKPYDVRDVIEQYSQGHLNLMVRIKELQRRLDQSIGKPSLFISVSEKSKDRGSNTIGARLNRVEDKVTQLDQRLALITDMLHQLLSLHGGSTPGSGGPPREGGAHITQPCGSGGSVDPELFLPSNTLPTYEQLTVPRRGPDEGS
Numbers without * were called inactive; i = inactive; . = no result given; + = active, no number.

SMILES	KCNQ1 block	KCNK3 block	Kir21 block	KCNQ1 act	KCNK9 block	hERG protect	KCNQ1 block val	CHO Tl flux	KCNQ1 APC inh	KCNQ2 inh	KCNQ1-KCNE1 inh
CCOC(=O)C1CCN(S(=O)(=O)c2ccc3[nH]c4c(c3c2)CCCC4)CC1	6*	i	0.34	i	i	-10	102*	0.5	+	67%*	102%*
Brc1ccc(COc2ncnc3ccccc23)cc1	9*	i	0.68	i	i	-9	0	0.44	.	68%*	42%*
Cc1ccc(NC(=O)Nc2nnc(-c3ccncc3)s2)cc1C	11*	i	0.82	i	i	-8	105*	0.5	i	i	57%*
Cc1csc(NC(=O)c2sc3nc(-c4cccs4)ccc3c2N)n1	16*	.	-0.51	i	i	-9	124*	0.24*	.	i	i
c1ccc(OCCOCCN2CCc3ccccc3C2)cc1	i	i	0.09	i	i	-8	.	.	.	.	.
Cc1ccc(S(=O)(=O)N2CCOCC2)cc1NC(=O)CSc1nnc(COc2ccccc2F)n1N	.	i	.	.	.	.	.	.	.	.	.
Oc1cccc(Nc2nc(-c3ccccc3)nc3ccccc23)c1	i	i	1	i	i	-3	.	.	.	.	.
CCCCC1=NN(C(=O)c2cccnc2)C(O)(C(F)(F)F)C1 (centres undefined)	i	i	0.37	i	i	-7	.	.	.	.	.
COC(CNC(=O)c1ccc2c3c(onc13)-c1ccccc1C2=O)OC	6*	i	-12	i	i	-46	+	0.086*	.	i	i
CC(C)(C)c1ccc(C(=O)c2cn[nH]c2-c2ccccc2O)cc1	i	i	-0.46	i	i	-5	.	.	.	.	.
Cc1nnsc1SCCNC(=O)Nc1ccc(Cl)cc1	7*	i	0.34	i	i	-10	67*	0.52	.	i	36%*
CC(=O)Cc1nsc(NC(=O)c2ccc(-c3cccc(Cl)c3)o2)n1	i	i	1.2	i	i	-11	.	.	.	.	.
CC(=O)c1cccc(N(CC(=O)Nc2ccc(S(=O)(=O)N3CCOCC3)cc2)S(C)(=O)=O)c1	i	i	2.9	i	i	-7	.	.	.	.	.
O=C(CCC1CCCCC1)Nc1nnc(C(F)(F)F)s1	6*	i	-0.21	i	i	0	64*	0.54	.	i	34%*
COC(=O)COc1ccc2c(c1)O/C(=C\c1ccco1)C2=O	i	i	-0.87	i	i	-7	.	.	.	.	.
CC1(C)CC(=O)C2=C(C1)NC1=C(C(=O)c3ccccc31)C2c1ccccc1 (centres undefined)	i	i	0.38	i	i	-6	.	.	.	.	.
CN(Cc1ccccc1)S(=O)(=O)c1ccc(NS(=O)(=O)Cc2ccccc2)cc1	8*	i	-0.47	i	i	-17	130*	0.37*	.	118%*	92%*
O=C(O)c1ccc(N=NNc2cccc([N+](=O)[O-])c2)cc1	i	i	1.5	i	i	-1	.	.	.	.	.
O=C(COc1ccc(C(=O)c2ccccc2)cc1)NCc1ccc(F)cc1	i	i	-2.3	i	i	-10	.	.	.	.	.
Cc1ccc(S(=O)(=O)/N=C(\c2ccccc2)N(C)S(=O)(=O)c2ccc(C)cc2)cc1	i	i	0.46	i	i	-8	.	.	.	.	.
CCCC(=O)NCC(c1cccs1)S(=O)(=O)c1ccc(C)cc1 (centres undefined)	i	i	-1.6	i	i	-5	.	.	.	.	.
CC1CCc2c(sc3nc(CSc4nnnn4C)[nH]c(=O)c23)C1 (centres undefined)	i	i	0.76	i	i	-19	.	.	.	.	.
CCOC(=O)Nc1ccc2c(c1)N(C(=O)CN1CCN(C)CC1)c1ccccc1S2	9*	i	1.2	i	i	-9	0	0.45	.	i	57%*
O=C(COC(=O)c1c2c(nc3ccccc13)/C(=C/c1cccc([N+](=O)[O-])c1)CCC2)NC1CCS(=O)(=O)C1 (centres undefined)	i	i	-1.4	i	i	-7	.	.	.	.	.
OCCC1CN(Cc2cccnc2)CCN1CCc1ccccc1 (centres undefined)	7*	i	0.25	i	i	-17	0	0.45	.	i	i
SMILES	KCNQ1 block	KCNK3 block	Kir21 block	KCNQ1 act	KCNK9 block	hERG protect	KCNQ1 block val	CHO Tl flux	KCNQ1 APC inh	KCNQ2 inh	KCNQ1-KCNE1 inh
COc1ccccc1N1CCN(C(=O)COc2ccc(Cl)cc2Br)CC1	i	i	0.02	i	i	-7	.	.	.	.	.
CC(C)(C)c1ccc(OCCC(=O)Nc2cccc(S(=O)(=O)N3CCCC3)c2)cc1	8*	i	0.63	i	i	-12	34*	0.49	.	84%*	66%*
Cc1ccc(N(C(=O)c2ccco2)C(C(=O)NC2CCCC2)c2ccco2)c(C)c1 (centres undefined)	7*	i	-0.88	i	i	-9	82*	0.44	.	76%*	61%*
CC(C)NC(=O)c1onc(CSc2ccc(C(C)C)cc2)c1C(=O)O	10*	i	-0.24	i	i	-17	88*	0.47	.	73%*	42%*
O=C(c1ccc(N2CCCS2(=O)=O)cc1)N1CCN(c2ccccc2)CC1	i	i	1.2	i	i	-11	.	.	.	.	.
O=S(=O)(Nc1nc2ccccc2nc1Cl)c1cccc(C(F)(F)F)c1	7*	i	-0.88	i	i	-11	42*	0.43	.	63%*	34%*
CC(=O)c1c(C(C)=O)c(C)n(-c2cccc([N+](=O)[O-])c2)c1C	i	i	-1.1	i	i	-2	.	.	.	.	.
O=C1C=C(NC(=O)Nc2ccc(Cl)c(Cl)c2)CCC1	13*	i	1	i	i	-18	39*	0.51	.	i	i
CCC(=O)c1ccc(OCC(=O)Nc2cccc(S(=O)(=O)N(C)c3ccccc3)c2)cc1	.	i	.	.	.	.	.	.	.	.	.
CNC(=S)Nc1ccc(C23CC4CC(CC(C4)C2)C3)cc1	7*	i	-0.4	i	i	-9	74*	0.47	.	65%*	90%*
O=S(=O)(c1ccc2[nH]c3c(c2c1)CCCC3)N1CCCCC1	9*	i	-0.25	i	i	-3	88*	0.45	+	75%*	110%*
